# Source: PubChem BioAssay (several laboratories)
# Rows were chosen to be rich in hits. Some 2.1% of all compounds tested hit in one or more screens of this group.
# HTR2A ag: agonists of mouse serotonin 5-HT2A receptor (HTR2A); activation, % at 7.6 µM; 360,000 compounds, 0.66% hits; P35363; CHO-K1 mHTR2A beta-arrestin complementation, luminescence; percent of 30 µM serotonin response;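 active means activation above a run cutoff, the mean activation of all tested compounds plus 3 SD, cut at about 14% in these data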
# CXCR6 inh: blocks human CXCR6 beta-arrestin recruitment; inhibition, % at 20 µM; CHO-K1 PathHunter CXCR6 beta-arrestin, luminescence; O00574; 360,000 compounds, 0.36% hits; AID 602244; in the data active means inhibition above about 34%, passing the limit was not always enough;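 further: antagonist mode with CXCL16 agonist at 10 nM final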
# CCR6 antagonist: CCR6 (human) receptor antagonism; 340,000 compounds, 0.49% hits; P51684; inhibition, % at 20 µM; CHO-K1 CCR6 PathHunter beta-arrestin, luminescence, CCL20-stimulated; AID 493098;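 active means compounds whose inhibition of the agonist-driven luminescence signal at 20 µM reaches about 50%, limit read from the data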;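 further: cells stimulated with CCL20 at 14 nM final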
# APJ antagonist: APJ receptor antagonism; P35414; CHO-K1 APJ beta-arrestin complementation, luminescence; inhibition, % at 20 µM; 330,000 compounds, 0.32% hits;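 active means inhibition above about 40% at 20 µM, limit read from the data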;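 further: cells challenged with 10 nM apelin-13 agonist together with compound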
# Target sequence (P35414 whole entry, looked up): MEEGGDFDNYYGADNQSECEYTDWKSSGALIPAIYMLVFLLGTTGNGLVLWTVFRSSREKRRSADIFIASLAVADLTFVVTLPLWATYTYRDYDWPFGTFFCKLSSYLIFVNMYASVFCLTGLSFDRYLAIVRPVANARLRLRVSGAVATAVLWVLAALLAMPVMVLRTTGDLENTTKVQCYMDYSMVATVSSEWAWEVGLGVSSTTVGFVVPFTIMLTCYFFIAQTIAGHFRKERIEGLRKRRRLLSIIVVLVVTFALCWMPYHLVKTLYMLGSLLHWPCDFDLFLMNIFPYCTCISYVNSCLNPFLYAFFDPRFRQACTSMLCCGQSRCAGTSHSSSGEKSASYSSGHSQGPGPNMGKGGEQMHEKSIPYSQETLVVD
# EBI2 antag: blocks human EBI2 receptor beta-arrestin signaling. inhibition, % at 5 µM. P32249. AID 651636. 360,000 compounds, 0.81% hits. EBI2 beta-arrestin recruitment, luminescence, 7a,25-OHC stimulated; in the data active means inhibition above about 38%;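 further: enzyme fragment complementation signal reports receptor beta-arrestin coupling in cells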
# APJ agonist: agonists of human APJ apelin receptor; activation, % at 20 µM; 330,000 compounds, 0.11% hits; AID 2520; P35414; CHO-K1 APJ PathHunter beta-arrestin, luminescence; 0% DMSO wells, 100% apelin;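 active means activation more than six SD over the plate average, tested at 20 µM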
#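 Test system: CHO-K1 APJ beta-arrestin complementation cell line | Compound: Single test compound dose, 20 µM final, 1% DMSO | Incubation: Compound 90 min 25 °C, reagent 1 h | Measured by: beta-gal luminescence | Read-out basis: APJ–arrestin association signal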
# APJ antag conf: confirmation of human APJ apelin receptor antagonists | shares compounds with APJ antagonist | APJ beta-arrestin recruitment, luminescence, antagonist mode | inhibition, % at 20 µM | 950 compounds, 66% hits | AID 2766; in the data active means inhibition above about 50%
# CXCR6 confirm: CXCR6 antagonism confirmation, single concentration; shares compounds with CXCR6 inh; CHO-K1 CXCR6 PathHunter beta-arrestin, luminescence; inhibition, % at 20 µM; 700 compounds, 65% hits;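 active means mean inhibition over four retests above 40%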;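 further: receptor stimulated with 10 nM CXCL16 agonist; beta-galactosidase fragment complementation upon beta-arrestin recruitment to receptor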
# Numbers stand for hits; - = inactive; . = no result given.
SMILES,HTR2A ag,CXCR6 inh,CCR6 antagonist,APJ antagonist,EBI2 antag,APJ agonist,APJ antag conf,others
COc1ccc(/C=N\NC(=O)CCN2CCN(c3ccccc3)CC2)cc1OC,-,-,-,-,-,-,.,
C=CC[C@H](CC(=O)N(CCO)Cc1ccccc1)C(=O)N[C@H](COC(=O)[C@H](CC=C)CC(=O)OC(C)(C)C)Cc1ccccc1,-,42,-,-,-,-,.,CXCR6 confirm=-
Cc1ccc(-c2cc(C(=O)NCCCn3ccnc3)c3ccccc3n2)s1,-,72,-,-,-,-,.,CXCR6 confirm=-
O=C(NC(=S)Nc1ccc([N+](=O)[O-])cc1)c1ccco1,-,42,.,.,-,.,.,CXCR6 confirm=-
CCCCCC1CCC(c2n[nH]c(=S)n2C)CC1 (centres undefined),-,-,-,41,-,-,78,
CCOC(=O)C1CCCN(c2c(C(=O)c3ccccc3)cnc3ccc(OC)cc23)C1 (centres undefined),-,70,83,58,-,-,96,CXCR6 confirm=69
Nc1ccccc1C#CC(=O)c1ccccc1,-,40,-,-,-,-,.,CXCR6 confirm=59
Cc1cccc(NC(=S)N/N=C2/CCCCc3ccccc32)c1,-,-,-,48,-,-,93,
Cc1ccc(C(=O)C2Oc3ccccc3C3CC(c4ccc(C)cc4)=NN23)cc1 (centres undefined),-,-,-,-,-,-,.,
C=CC[C@H](CC(=O)N(CCO)Cc1ccccc1)C(=O)NC[C@H](OC(=O)[C@@H](CC=C)CC(=O)OC(C)(C)C)c1ccccc1,-,51,-,-,-,-,.,CXCR6 confirm=-
CC1(C)CC(NC(=S)NC(=O)c2cc(Br)ccc2Cl)CC(C)(C)N1,-,-,-,-,-,-,.,
COc1ccc(C(=O)CSc2nc3ccccc3n2CC(=O)c2ccccc2)cc1,-,-,-,-,-,-,.,
CCCN1C(=O)c2cc(C(=O)Nc3ccccc3C)ccc2C1Nc1ccccc1C (centres undefined),-,-,-,-,-,-,.,
Cn1c(=O)[nH]c(=O)c2c1nc(Sc1nc3ccccc3s1)n2Cc1ccccc1,-,52,68,54,-,-,-,CXCR6 confirm=54
O=[N+]([O-])c1cccc(/C=N/NS(=O)(=O)c2ccccc2)c1,-,-,-,65,-,-,68,
CCS(=O)(=O)c1ncc(Cl)c(C(=O)Nc2ccc(S(=O)(=O)N3CCC(C)CC3)cc2)n1,-,83,92,71,49,-,98,CXCR6 confirm=93
COC(=O)c1ccc(/C=C(\C#N)C(=O)NC(C)c2ccccc2)cc1 (centres undefined),-,40,53,-,-,-,.,CXCR6 confirm=55
CCCCCC(=O)N1C[C@@H](O)[C@H](n2cc(COC(=O)c3ccccc3)nn2)C[C@@H]1c1ccc(Cl)cc1,-,-,.,.,-,.,.,
CC(C1CC1)N(Cc1ccccc1)C(=S)Nc1ccccc1Cl (centres undefined),-,-,-,-,-,-,.,
O=[N+]([O-])c1ccc(C2CCCC/C2=N/O)c([N+](=O)[O-])c1 (centres undefined),-,-,-,-,-,-,.,
O=C(NNC(=O)c1cc(-c2ccccc2)nn1-c1ccccc1)c1ccccc1,-,46,.,-,-,-,.,CXCR6 confirm=41
S=C(c1ccccc1)N1CCN(c2ccccc2)CC1,-,-,-,.,-,.,.,
CC1CCN(C(=O)/C(=C/c2ccccc2Cl)c2ccccc2)CC1,-,-,-,-,-,-,.,
CN(C)S(=O)(=O)c1ccc(C(=O)NCCc2ccco2)cc1,-,-,-,-,-,-,.,
CC(C)C(NC(=O)C1CCCCC1)C(=O)NCc1ccccn1 (centres undefined),-,-,-,-,-,-,.,
SMILES,HTR2A ag,CXCR6 inh,CCR6 antagonist,APJ antagonist,EBI2 antag,APJ agonist,APJ antag conf,others
Cc1csc(-c2cnn(-c3ccccc3)c2NC(=O)c2cccc(C(F)(F)F)c2)n1,-,-,-,-,-,-,.,
CCN(C(=O)COC(=O)c1cccnc1SC)C1CCS(=O)(=O)C1 (centres undefined),-,-,-,45,-,-,-,
CCOC(=O)c1[nH]c2ccc(OC)cc2c1NC(=O)CCN1CCSCC1,-,-,-,-,-,-,.,
CCOc1ccc(C(=O)NCC(=O)OCC(=O)Nc2nnc(-c3ccccc3)o2)cc1,-,-,-,-,-,-,.,
Cc1[nH]n(-c2ccccc2)c(=O)c1N=Nc1ccccc1O,-,-,-,-,-,-,.,
CCN(CC)S(=O)(=O)c1ccc2c(c1)N(CC(=O)NCCc1ccc(S(N)(=O)=O)cc1)C(=O)CO2,-,-,-,-,-,-,.,
N#CCCCC1(CCCC#N)OCCO1,-,-,-,.,-,.,.,
Nc1c(C(=O)Nc2ccccc2)sc2nc3c(c(-c4ccco4)c12)CCC3,-,-,-,-,-,-,.,
Cc1ccc(P(=O)(O)c2ccc(C)cc2)cc1,-,-,-,-,-,-,.,
NC(=O)c1nsc(C(=O)N(c2ccccc2)C(C(=O)NC2CCCCC2)c2ccc(O)cc2)c1N (centres undefined),-,-,-,-,-,-,.,
NN=C1c2ccccc2C(=O)C1C(=O)C(c1ccccc1)c1ccccc1 (centres undefined),-,40,63,.,-,.,.,CXCR6 confirm=-
CC1C(=O)N(Cc2cn(Cc3ccco3)nn2)CCS(=O)(=O)N1Cc1ccc(-c2ccc(Cl)c(Cl)c2)cc1 (centres undefined),-,67,.,.,-,.,.,CXCR6 confirm=-
O=C(O)c1ccc(CSc2nnc(-c3ccc(Cl)cc3)o2)cc1,-,-,-,-,-,-,.,
CCN(CC)C(=O)c1ccc(-c2ccccc2)cc1,-,-,-,-,-,-,.,
COc1ccccc1OCc1ccc(C(=O)N2CCN(C(=O)c3ccco3)CC2)cc1,-,-,-,-,-,-,.,
COc1ccc(OC)c(NC(=O)C2(C)CCN2Cc2ccccc2OC(F)F)c1 (centres undefined),-,-,.,.,-,.,.,
COC(CN(C)C(=O)c1cn(C)c2ccc(S(=O)(=O)N(C)C3CCCCC3)cc2c1=O)OC,-,-,-,-,-,-,.,
COc1ccc(-c2cc3nc(C)c(CCC(=O)NCc4ccco4)c(C)n3n2)c(OC)c1,-,-,-,-,-,-,.,
CC(C)[C@H](NC(=O)OC(C)(C)C)c1nnc(S(=O)(=O)Cc2c(F)cccc2Cl)o1,-,63,63,-,-,-,.,CXCR6 confirm=61
Cc1c(N(C)C(=O)COc2ccc3ccccc3c2)c(=O)n(-c2ccccc2)n1C,-,-,-,-,-,-,.,
Cn1c(=O)c2nc(SCCO)n(C)c2n(C)c1=O,-,-,-,.,-,.,.,
Cc1ccc2oc(=O)c3cnn(CC(=O)N(CCN(C)C)Cc4ccco4)c3c2c1,-,-,-,-,-,-,.,
Cc1ccc(-n2c(SCCN)nnc2-c2cccc(C)c2)cc1,-,44,60,42,-,-,70,CXCR6 confirm=49
